In ChEMBL document CHEMBL4834429, “Discovery of Nanomolar Melanocortin-3 Receptor (MC3R)-Selective Small Molecule Pyrrolidine Bis-Cyclic Guanidine Agonist Compounds Via a High-Throughput "Unbiased" Screening Campaign” (J Med Chem, 2021):
pEC50: −log10 of the molar value.

Assays:
Type in all cases: functional, cell-based
[1] = molecular target: Melanocortin receptor 4 (Mus musculus) (UniProt P56450); assay: Agonist activity at mouse melanocortin receptor 4 expressed in HEK293 cells assessed as stimulation of intracellular cAMP accumulation at 10 uM incubated for 24 hrs by beta-galactosidase reporter gene assay relative to control; settings: filed as agonist
Melanocortin receptor 4 (Mus musculus), sequence (P56450 whole entry): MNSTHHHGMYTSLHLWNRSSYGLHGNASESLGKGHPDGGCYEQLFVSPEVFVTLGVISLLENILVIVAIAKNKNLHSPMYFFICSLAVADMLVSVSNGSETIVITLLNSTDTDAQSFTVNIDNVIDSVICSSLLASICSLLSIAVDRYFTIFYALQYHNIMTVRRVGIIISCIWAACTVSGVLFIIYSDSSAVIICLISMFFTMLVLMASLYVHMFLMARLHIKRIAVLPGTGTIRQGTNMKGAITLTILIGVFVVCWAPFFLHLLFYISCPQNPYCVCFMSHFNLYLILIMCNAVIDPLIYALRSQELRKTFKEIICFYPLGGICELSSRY
Outline: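 After lysis, ONPG hydrolysis was read at 405 nm and normalized to Bradford protein and maximal NDP-MSH response. Duplicates, ≥3 independent experiments; 100 μM dropped from fits where toxic.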

[2] = molecular target: Melanocyte-stimulating hormone receptor (Mus musculus, UniProt Q01727); assay: Antagonist activity at mouse melanocortin receptor 1 expressed in HEK293 cells assessed as inhibition of NDP-MSH-induced intracellular cAMP accumulation incubated for 24 hrs by beta-galactosidase reporter gene assay
Melanocyte-stimulating hormone receptor, sequence (Q01727 whole entry): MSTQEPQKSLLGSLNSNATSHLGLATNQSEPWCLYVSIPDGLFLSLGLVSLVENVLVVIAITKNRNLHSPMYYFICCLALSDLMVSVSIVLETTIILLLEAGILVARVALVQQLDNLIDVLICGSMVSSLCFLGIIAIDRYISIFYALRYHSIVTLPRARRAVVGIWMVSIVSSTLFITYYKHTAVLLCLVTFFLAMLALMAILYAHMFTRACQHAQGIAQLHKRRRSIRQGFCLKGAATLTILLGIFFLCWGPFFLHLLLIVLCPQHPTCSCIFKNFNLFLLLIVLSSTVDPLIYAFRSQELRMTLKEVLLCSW

Melanocortin receptor 5 = Melanocortin receptor 5 (Mus musculus, UniProt P41149); assay: Agonist activity at mouse melanocortin receptor 5 expressed in HEK293 cells assessed as stimulation of intracellular cAMP accumulation incubated for 24 hrs by beta-galactosidase reporter gene assay
Melanocortin receptor 5, sequence (P41149 whole entry): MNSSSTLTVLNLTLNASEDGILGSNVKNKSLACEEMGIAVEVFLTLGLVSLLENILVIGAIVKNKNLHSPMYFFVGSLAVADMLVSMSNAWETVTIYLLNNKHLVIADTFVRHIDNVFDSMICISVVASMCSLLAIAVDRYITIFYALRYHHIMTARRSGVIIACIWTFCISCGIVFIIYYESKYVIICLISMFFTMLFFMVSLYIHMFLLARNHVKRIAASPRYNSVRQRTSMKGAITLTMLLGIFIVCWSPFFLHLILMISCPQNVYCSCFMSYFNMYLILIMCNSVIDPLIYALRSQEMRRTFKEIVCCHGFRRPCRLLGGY

Melanocortin receptor 3 = Melanocortin receptor 3 (Mus musculus, UniProt P33033); assay: Antagonist activity at mouse melanocortin receptor 3 expressed in HEK293 cells assessed as inhibition of NDP-MSH-induced intracellular cAMP accumulation incubated for 24 hrs by beta-galactosidase reporter gene assay
Melanocortin receptor 3, sequence (P33033 whole entry): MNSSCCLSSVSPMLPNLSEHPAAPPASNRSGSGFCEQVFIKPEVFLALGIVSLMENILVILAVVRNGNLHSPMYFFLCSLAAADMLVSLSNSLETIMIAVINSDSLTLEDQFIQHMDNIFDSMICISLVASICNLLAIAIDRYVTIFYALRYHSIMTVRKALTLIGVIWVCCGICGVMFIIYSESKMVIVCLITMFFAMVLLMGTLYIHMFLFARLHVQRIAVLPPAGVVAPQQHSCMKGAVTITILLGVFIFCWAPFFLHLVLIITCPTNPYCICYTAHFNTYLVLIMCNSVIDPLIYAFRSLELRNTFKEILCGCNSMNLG

## CCC[C@@H]1CN([C@H](Cc2ccccc2)CN2CCC[C@H]2CN2C(=N)NC[C@H]2CC(C)C)C(=N)N1CCCC(C)C
[1]
  Emax: 51%
[2]
  pEC50: < 4.00
Melanocortin receptor 5
  pEC50: 5.66
Melanocortin receptor 3
  pEC50: < 4.00
